The source made the active and inactive calls. No cut-off for these calls is given here.
Experiments:
Influenza A virus [1] = assay: Antiviral activity against Influenza A virus (A/Puerto Rico/8/34(H1N1)) infected in dog MDCK cells assessed as reduction in virus-induced cytopathogenicity incubated for 48 hrs by microscopic analysis; type: functional, organism-based; conditions: A/Puerto Rico/8/1934(H1N1)
MDCK [2] = assay: Upregulation of MxA in dog MDCK cells infected with Influenza A virus (A/Puerto Rico/8/34(H1N1)) at 40 uM incubated for 24 hrs by qRT-PCR analysis; type: functional, cell-based; conditions: Canis lupus familiaris
Method in brief: (§1)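 Virus-infected MDCK cells were treated with compound for 24 h. Expression of each gene was then measured by qRT-PCR using gene-specific primers, against an untreated control group.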

Influenza A virus [3] = assay: Antiviral activity against Influenza A virus (A/Puerto Rico/8/34(H1N1)) infected in dog MDCK cells assessed as reduction in viral replication by measuring NP level incubated for 24 hrs by Western blot analysis; type: functional, organism-based; conditions: A/Puerto Rico/8/1934(H1N1), dose 5-40 µM
Method in brief: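 Two-fold serial compound dilutions were added to PR8-infected MDCK cells after virus adsorption, and cells were harvested at 24 h p.i. Equal lysate protein was run on 10% SDS-PAGE and transferred to PVDF. Blots were probed with anti-NP (1:2000) and β-actin as loading control, then an HRP secondary, with chemiluminescent detection.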

Influenza A virus [4] = assay: Antiviral activity against Influenza A virus (A/Puerto Rico/8/34(H1N1)) infected in dog MDCK cells assessed as reduction in viral replication by measuring NP expression at 40 uM measured upto 10 hrs by Western blot analysis; type: functional, organism-based; conditions: A/Puerto Rico/8/1934(H1N1), time hrs <=10
Method in brief: (§2)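 Time-of-addition assay with PR8. After unabsorbed virus was removed, cells received compound during the intervals 0–2, 2–5, 5–8, 8–10 or 0–10 h, covering one replication cycle. At 10 h p.i., viral NP protein was read by western blot and viral mRNA by qRT-PCR. Three independent experiments, mean SD.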

MDCK [5] = assay: Upregulation of IFN-beta in dog MDCK cells infected with Influenza A virus (A/Puerto Rico/8/34(H1N1)) at 40 uM incubated for 24 hrs by qRT-PCR analysis; type: functional, cell-based; conditions: Canis lupus familiaris; method in brief: as §1
[6] = Selectivity index, ratio of CC50 for dog MDCK cells to IC50 for antiviral activity against Influenza A virus 690 (H3); type: toxicity; conditions: read-out: Ratio CC50/IC50
Method in brief: (§3)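 SI = CC50/IC50, both from MTT read-outs in MDCK cells in triplicate. Cytotoxicity: 2 × 10⁴ cells/well, overnight at 37 °C with 5% CO2, then compound at 1.56–400 µM for 48 h, MTT 4 h, DMSO, A570. Antiviral: cells infected 1 h, washed, then cultured 48 h in DMEM with TPCK and two-fold serial compound dilutions.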

Influenza A virus [7] = assay: Antiviral activity against Influenza A virus (A/Puerto Rico/8/34(H1N1)) infected in dog MDCK cells assessed as reduction in viral replication at 40 uM measured upto 10 hrs; type: functional, organism-based; conditions: A/Puerto Rico/8/1934(H1N1), time hrs <=10; method in brief: as §2
[8] = Selectivity index, ratio of CC50 for dog MDCK cells to IC50 for antiviral activity against Influenza A virus (A/Fort Monmouth/1/1947(H1N1)); type: toxicity; conditions: read-out: Ratio CC50/IC50; method in brief: as §3
Influenza A virus [9] = assay: Antiviral activity against Influenza A virus (A/Puerto Rico/8/34(H1N1)) infected in human A549 cells assessed as reduction in viral replication by measuring NP expression at 40 uM measured upto 10 hrs by qRT-PCR analysis; type: functional, organism-based; conditions: A/Puerto Rico/8/1934(H1N1), time hrs <=10; method in brief: as §2
Influenza A virus [10] = assay: Antiviral activity against Influenza A virus (A/Puerto Rico/8/34(H1N1)) infected in dog MDCK cells assessed as reduction in viral replication by measuring NP level incubated for 24 hrs by immunofluorescence staining based Ti-Eclipse inverted fluorescence microscopic analysis; type: functional, organism-based; conditions: A/Puerto Rico/8/1934(H1N1), dose 5-40 µM
Method in brief: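 MDCK cells were infected with PR8 at 100TCID₅₀ and treated with varied compound concentrations. At 24 h p.i. they were washed with cold PBS, fixed in 4% paraformaldehyde for 10 min and blocked in 3% BSA for 1 h at room temperature. Staining used anti-NP (1:250) overnight at 4 °C, then a FITC secondary for 1 h, with DAPI nuclear counterstain; cells were imaged by fluorescence microscopy.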

Influenza A virus [11] = assay: Antiviral activity against Influenza A virus (A/Puerto Rico/8/34(H1N1)) infected in dog MDCK cells assessed as reduction in plaque formation incubated for 48 hrs by crystal violet staining based assay; type: functional, organism-based; conditions: A/Puerto Rico/8/1934(H1N1), dose 5-40 µM
Method in brief: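 Plaque reduction assay in PR8-infected MDCK cells across a range of compound doses. Cells were fixed with 4% paraformaldehyde and stained with crystal violet. Inhibition was scored by counting plaques.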

[12] = Cytotoxicity against human A549 cells assessed as reduction in cell viability incubated for 48 hrs by MTT assay; type: cell-based
Method in brief: (§4)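 MDCK or A549 cells were seeded at 2 × 10⁴ per well and incubated overnight at 37 °C, 5% CO₂. Compound (1.56 to 400) was added for 48 h, followed by MTT for 4 h at 37 °C and DMSO to dissolve the formazan. Absorbance was read at 570 nm and CC₅₀ calculated.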

Influenza A virus [13] = assay: Antiviral activity against Influenza A virus (A/Fort Monmouth/1/1947(H1N1)) infected in dog MDCK cells assessed as reduction in virus-induced cytopathogenicity incubated for 48 hrs by microscopic analysis; type: functional, organism-based
Influenza A virus [14] = assay: Antiviral activity against Influenza A virus 690 (H3) infected in dog MDCK cells assessed as reduction in virus-induced cytopathogenicity incubated for 48 hrs by microscopic analysis; type: functional, organism-based
[15] = Selectivity index, ratio of CC50 for dog MDCK cells to IC50 for antiviral activity against Influenza A virus (A/Puerto Rico/8/34(H1N1)); type: toxicity; conditions: read-out: Ratio CC50/IC50; method in brief: as §3
[16] = Cytotoxicity against dog MDCK cells assessed as reduction in cell viability incubated for 48 hrs by MTT assay; type: cell-based, Canis lupus familiaris; method in brief: as §4
MDCK [17] = assay: Downregulation of NOX1 in dog MDCK cells infected with Influenza A virus (A/Puerto Rico/8/34(H1N1)) at 40 uM incubated for 24 hrs by qRT-PCR analysis; type: functional, cell-based; conditions: Canis lupus familiaris; method in brief: as §1
H3N2 subtype = assay: Antiviral activity against Influenza A virus (A/Aichi/2/1968(H3N2)) infected in dog MDCK cells assessed as reduction in virus-induced cytopathogenicity incubated for 48 hrs by microscopic analysis; type: functional, cell-based
[18] = Selectivity index, ratio of CC50 for dog MDCK cells to IC50 for antiviral activity against Influenza A virus (A/Aichi/2/1968(H3N2)); type: toxicity; conditions: read-out: Ratio CC50/IC50; method in brief: as §3
Influenza A virus [19] = assay: Antiviral activity against Influenza A virus (A/Puerto Rico/8/34(H1N1)) infected in human A549 cells assessed as reduction in viral replication by measuring HA mRNA expression at 5 to 40 uM incubated for 24 hrs by qRT-PCR analysis; type: functional, organism-based; conditions: A/Puerto Rico/8/1934(H1N1), dose 5-40 µM
Influenza A virus [20] = assay: Antiviral activity against Influenza A virus (A/Puerto Rico/8/34(H1N1)) infected in dog MDCK cells assessed as reduction in viral replication by measuring HA mRNA expression measured upto 72 hrs by qRT-PCR analysis; type: functional, organism-based; conditions: A/Puerto Rico/8/1934(H1N1), time hrs <=72
Method in brief: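 Viral HA mRNA was measured by qRT-PCR in IAV-infected MDCK cells treated with serially diluted compound, at 24, 48 and 72 h p.i. Ribavirin served as positive control; data are mean SD.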

Row | Compound | IC50 (Influenza A virus [1]) | also measured
1 | CCOC(=O)C1=C(Nc2ccc(C(F)(F)F)cc2)C(=O)N(c2ccc(C(F)(F)F)cc2)C1c1cccc2ccccc12 (stereo not given) | 11.8 µM | 
2 | CCOC(=O)C1=C(Nc2ccc(C(F)(F)F)cc2)C(=O)N(c2ccc(C(F)(F)F)cc2)C1c1ccc(C#N)cc1 (stereo not given) | > 400 µM | 
3 | CCOC(=O)C1=C(Nc2ccc(Cl)cc2)C(=O)N(c2ccc(Cl)cc2)C1c1ccccc1 (stereo not given) | > 400 µM | 
4 | CCOC(=O)C1=C(Nc2ccc(Br)cc2)C(=O)N(c2ccc(Br)cc2)C1c1ccccc1 (stereo not given) | > 400 µM | 
5 | COC(=O)C1=C(Nc2cccc(C(F)(F)F)c2)C(=O)N(c2cccc(C(F)(F)F)c2)C1c1ccccc1 (stereo not given) | 16.1 µM | 
6 | CCOC(=O)C1=C(Nc2ccc(C(F)(F)F)cc2)C(=O)N(c2ccc(C(F)(F)F)cc2)C1c1cccc(OC)c1 (stereo not given) | 9.23 µM | 
7 | CCOC(=O)C1=C(Nc2ccc(C(F)(F)F)cc2)C(=O)N(c2ccc(C(F)(F)F)cc2)C1c1ccc(Cl)cc1 (stereo not given) | > 400 µM | 
8 | CCOC(=O)C1=C(Nc2cccc(C(F)(F)F)c2)C(=O)N(c2cccc(C(F)(F)F)c2)C1c1ccccc1 (stereo not given) | 30.9 µM | 
9 | CCOC(=O)C1=C(Nc2ccc(OC)cc2)C(=O)N(c2ccc(OC)cc2)C1c1ccccc1 (stereo not given) | > 400 µM | 
10 | CCOC(=O)C1=C(Nc2ccc(C(F)(F)F)cc2)C(=O)N(c2ccc(C(F)(F)F)cc2)C1c1ccc(F)cc1 (stereo not given) | 7.63 µM | 
11 | CCOC(=O)C1=C(Nc2ccc(C(F)(F)F)cc2)C(=O)N(c2ccc(C(F)(F)F)cc2)C1c1ccc(C(F)(F)F)cc1 (stereo not given) | 67.2 µM | 
12 | CCOC(=O)C1=C(NC2CCCCC2)C(=O)N(C2CCCCC2)C1c1ccccc1 (stereo not given) | > 400 µM | 
13 | CCOC(=O)C1=C(Nc2ccc(C(F)(F)F)cc2)C(=O)N(c2ccc(C(F)(F)F)cc2)C1c1ccc(Br)cc1 (stereo not given) | > 400 µM | 
14 | CCOC(=O)C1=C(Nc2ccc(C(C)C)cc2)C(=O)N(c2ccc(C(C)C)cc2)C1c1ccccc1 (stereo not given) | > 400 µM | 
15 | NC(=O)c1ncn([C@@H]2O[C@H](CO)[C@@H](O)[C@H]2O)n1 [RIBAVIRIN] | 2.84 µM | 
16 | CCOC(=O)C1=C(Nc2ccc(C)cc2)C(=O)N(c2ccc(C)cc2)C1c1ccccc1 (stereo not given) | 19 µM | 
17 | CCOC(=O)C1=C(Nc2ccc(C(F)(F)F)cc2)C(=O)N(c2ccc(C(F)(F)F)cc2)C1c1ccccc1 (stereo not given) | 3.11 µM | Activity (MDCK [2]): Active; Activity (Influenza A virus [3]): Dose-dependent effect; Activity (Influenza A virus [4]): Active; Activity (MDCK [5]): Active; selectivity ratio [6]: > 56.1; Activity (Influenza A virus [7]): Active; selectivity ratio [8]: > 112; Activity (Influenza A virus [9]): Active; Activity (Influenza A virus [10]): Dose-dependent effect; Activity (Influenza A virus [11]): Dose-dependent effect; CC50 at 48 h [12]: > 400 µM; IC50 (Influenza A virus [13]): 3.58 µM; IC50 (Influenza A virus [14]): 7.13 µM; selectivity ratio [15]: > 129; CC50 at 48 h [16]: > 400 µM; Activity (MDCK [17]): Active; IC50 (H3N2 subtype): 5.26 µM; selectivity ratio [18]: > 76; Activity (Influenza A virus [19]): Active; Activity (Influenza A virus [20]): Active
18 | CCOC(=O)C1=C(Nc2ccc(C(F)(F)F)cc2)C(=O)N(c2ccc(C(F)(F)F)cc2)C1c1ccc(Br)s1 (stereo not given) | > 400 µM | 
19 | CCOC(=O)C1=C(Nc2ccc(C(F)(F)F)cc2)C(=O)N(c2ccc(C(F)(F)F)cc2)C1c1ccc(OC(F)(F)F)cc1 (stereo not given) | 128 µM | 
20 | CCOC(=O)C1=C(Nc2ccccc2)C(=O)N(c2ccccc2)C1c1ccccc1 (stereo not given) | > 400 µM | 
21 | COC(=O)C1=C(Nc2ccc(C(F)(F)F)cc2)C(=O)N(c2ccc(C(F)(F)F)cc2)C1c1ccccc1 (stereo not given) | 11.9 µM | 
22 | CCOC(=O)C1=C(Nc2ccc(C(F)(F)F)cc2)C(=O)N(c2ccc(C(F)(F)F)cc2)C1c1cccc(C(F)(F)F)c1 (stereo not given) | 11.8 µM | 
23 | CCOC(=O)C1=C(Nc2ccc(C(F)(F)F)cc2)C(=O)N(c2ccc(C(F)(F)F)cc2)C1c1ccc([N+](=O)[O-])cc1 (stereo not given) | > 400 µM | 
24 | CCOC(=O)C1=C(Nc2ccc(C(C)(C)C)cc2)C(=O)N(c2ccc(C(C)(C)C)cc2)C1c1ccccc1 (stereo not given) | > 400 µM | 
25 | CCOC(=O)C1=C(Nc2ccc(C(F)(F)F)cc2)C(=O)N(c2ccc(C(F)(F)F)cc2)C1c1ccc(C)cc1 (stereo not given) | 68.5 µM | 
26 | CCOC(=O)C1=C(Nc2ccc(C(F)(F)F)cc2)C(=O)N(c2ccc(C(F)(F)F)cc2)C1c1ccc(C(C)(C)C)cc1 (stereo not given) | > 400 µM | 
27 | CCOC(=O)C1=C(Nc2ccc(C(F)(F)F)cc2)C(=O)N(c2ccc(C(F)(F)F)cc2)C1c1cccc([N+](=O)[O-])c1 (stereo not given) | > 400 µM | 
28 | CCOC(=O)C1=C(Nc2ccc(Oc3ccccc3)cc2)C(=O)N(c2ccc(Oc3ccccc3)cc2)C1c1ccccc1 (stereo not given) | > 400 µM | 
29 | CCOC(=O)C1=C(Nc2cccc(Cl)c2)C(=O)N(c2cccc(Cl)c2)C1c1ccccc1 (stereo not given) | 6.91 µM | 
30 | CCOC(=O)C1=C(Nc2ccc(C(F)(F)F)cc2)C(=O)N(c2ccc(C(F)(F)F)cc2)C1 | 222 µM | 

From ChEMBL document CHEMBL4765325, “Discovery of dihydropyrrolidones as novel inhibitors against influenza A virus” (Eur J Med Chem, 2020)
